Publication PMC9290614 (The Journal of Dermatology, 2021)
Values joined by “and” are separate entries in the source; they are usually repeats but may differ in a detail not shown here. Equal values may be shown once. Read-outs that look alike come from different tables or passages of the source.

How the values were obtained:
CYP3A4 = settings: multiple p.o. doses of rifampicin (strong CYP3A4 induction); cited from earlier work
[1] = format: in vivo, human; settings: for Cmin (predose trough): geometric mean (CV% geometric mean); for AUC / AUC(0-t) / Cmax / Vd/F / half-life / Tmax: human, plasma, oral; for Tmax: median (minimum, maximum)
[2] = test system: subjects with moderate to severe psoriasis; settings: cited from earlier work
[3] = predominantly Caucasian healthy subjects, mean [SD]; cited from earlier work
Population PK = format: in vivo, human; settings: for AUC: human, plasma, oral, Median week 16 apremilast exposure (AUCτ,ss) derived from the PPK model, all subjects
Outline: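 Pooled plasma levels came from healthy or patient subjects: single oral 20–50 mg or multiple 30/50 mg b.i.d. in phase 1, plus phase 2b/3 psoriasis studies, including Japanese sparse/intensive samples at weeks 8–24. After below-LOQ exclusion, 5704 samples remained. Base model: CL/F, first-order Ka, absorption lag, Vc/F, mixed residual error. Tested covariates included age, sex, race, bodyweight and smoking.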

[4] = test system: subjects with moderate to severe psoriasis; assay: Exposure-response; format: in vivo, human; settings: for Predicted probability of achieving sPGA response (0 or 1) at week 16: non-Japanese, placebo 5.0%; for Predicted probability of achieving PASI-75 response at week 16: placebo 6.1%; for Predicted probability of achieving PASI-50 response at week 16: placebo 20.0%; for sPGA Probability: at race-specific median AUCτ,ss; for Predicted probability of sPGA response (0 or 1): typical model-derived exposure, Japanese subjects, placebo 14.1%
[5] = test system: plasma IL-17A, IL-17F, and IL-22; settings: 30 mg b.i.d., PSOR-009 (ESTEEM 2) and PSOR-011 PD subsets; cited from earlier work
[6] = PSOR-008/ESTEEM 1, 30 mg b.i.d.
[7] = PSOR-011, Japanese subjects, 30 mg b.i.d.
[8] = 10 mg b.i.d., median exposure 1065.4 ng·h/mL
[9] = 20 mg b.i.d., median exposure 2030.6 ng·h/mL
[10] = 30 mg b.i.d., median exposure 3169.2 ng·h/mL

## CCOc1cc([C@@H](CS(C)(=O)=O)N2C(=O)c3cccc(NC(C)=O)c3C2=O)ccc1OC [apremilast]
CYP3A4
  Decrease in apremilast exposure: ~72%
  Increase in apremilast clearance: 3.6 times
[1]; Japanese subjects, 20 mg b.i.d., week 20, n = 21
  Cmin (predose trough): 91 ng/mL and 90.8 (50.1) ng/mL
[1]; Japanese subjects, 30 mg b.i.d., week 20, n = 20
  Cmin (predose trough): 104 ng/mL and 104 (66.6) ng/mL
[1]; Japanese subjects, dose from 20 to 30 mg b.i.d.
  Increase of mean AUCτ and Cmax with increase in dose: ~ 1.2 times
[1]; 20 mg
  AUC: 1960 ng·h/mL
  AUC(0-t): 1600 ng·h/mL
  Cmax: 304 ng/mL
  Vd/F: 68 L
  half-life: 4.31 h
[1]; 20 mg, Japanese subjects, 20 mg b.i.d., week 20, n = 21
  Tmax: ~2 h
[1]; 30 mg
  AUC: 2400 ng·h/mL
  AUC(0-t): 1970 ng·h/mL
  Cmax: 374 ng/mL
  Vd/F: 83.1 L
  half-life: 4.06 h
[1]; 30 mg, Japanese subjects, 30 mg b.i.d., week 20, n = 20
  Tmax: ~2 h
[2]; PSOR-005, 30 mg b.i.d.
  Rate of PASI-75 response at week 16: 40.9%
  Rate of sPGA response (0 or 1) at week 16: 33.0%
[2]; PSOR-005
  Treatment effect (difference in proportions between apremilast 30 mg b.i.d. and placebo), PASI-75: 35.2%
  Treatment effect (difference in proportions between apremilast 30 mg b.i.d. and placebo), sPGA response: 21.1%
[2]; [6]
  Rate of PASI-75 response at week 16: 33.1%
  Rate of sPGA response (0 or 1) at week 16: 21.7%
[2]; PSOR-008/ESTEEM 1
  Treatment effect (difference in proportions between apremilast 30 mg b.i.d. and placebo), PASI-75: 27.8%
  Treatment effect (difference in proportions between apremilast 30 mg b.i.d. and placebo), sPGA response: 17.8%
[2]; [7]
  Rate of PASI-75 response at week 16: 28.2%
  Rate of sPGA response (0 or 1) at week 16: 29.6%
[2]; PSOR-011
  Treatment effect (difference in proportions between apremilast 30 mg b.i.d. and placebo), PASI-75: 21.1%
  Treatment effect (difference in proportions between apremilast 30 mg b.i.d. and placebo), sPGA response: 20.8%
[3]
  AUC0-∞: 3270 [1081] ng·h/mL
  Cmax: 298 [81.4] ng/mL
Population PK
  Clearance faster than in a typical 45-year-old: 14%
Population PK; 80-year-old
  Clearance slower than in a 45-year-old: 8%
Population PK; 102-kg individual
  Vc/F greater than in a typical 82-kg individual: approximately 14%
Population PK; final PPK model
  CL/F, typical value (RSE %): 9.25 (3.4) L/h
  Clearance faster in Japanese versus non-Japanese individuals: approximately 17%
  Ka, first-order rate of absorption, typical value (RSE %): 1.83 (11.7) h^−1
  Lag time of absorption, typical value (RSE %): 0.290 (11.7) h
  Reduction of CL/F in subjects with psoriasis compared with healthy subjects: approximately 17%
  Vc/F, typical value (RSE %): 115 (2.2) L
Population PK; 20 mg, 20 mg b.i.d.
  AUC: 2030 ng·h/mL
Population PK; 30 mg, 30 mg b.i.d.
  AUC: 3170 ng·h/mL
[4]; [8]
  Predicted probability of achieving sPGA response (0 or 1) at week 16: 16.2%
  Predicted probability of achieving PASI-75 response at week 16: 19.0%
  Predicted probability of achieving PASI-50 response at week 16: 43.8%
[4]; 20 mg BID, Caucasian
  sPGA Probability: 23.2%
[4]; 20 mg BID, Japanese
  sPGA Probability: 32.9%
[4]; [9]
  Predicted probability of achieving sPGA response (0 or 1) at week 16: 22.7%
  Predicted probability of achieving PASI-75 response at week 16: 28.6%
  Predicted probability of achieving PASI-50 response at week 16: 55.3%
[4]; 20 mg b.i.d.
  Predicted probability of sPGA response (0 or 1): 33.8%
[4]; 30 mg BID, Caucasian
  sPGA Probability: 27.5%
[4]; 30 mg BID, Japanese
  sPGA Probability: 36.3%
[4]; [10]
  Predicted probability of achieving sPGA response (0 or 1) at week 16: 27.3%
  Predicted probability of achieving PASI-75 response at week 16: 36.5%
  Predicted probability of achieving PASI-50 response at week 16: 62.8%
[4]; 30 mg b.i.d.
  Predicted probability of sPGA response (0 or 1): 37.5%
[5]
  Effect on plasma IL-17A, IL-17F, and IL-22: significantly reduced
